Calls of active or inactive are those of the source. No cut-off for these calls is given here.
Biological target: Cholinesterase (Equus caballus) (UniProt P81908)
Assay: Reversible inhibition of Equine serum BChE by Lineweaver-Burke plot
Conditions: not given
Outline: (§1)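 Equine serum BChE. Substrate-velocity curves were recorded at various substrate concentrations, each at several fixed inhibitor concentrations. Data were plotted as reciprocal velocity against reciprocal substrate concentration (Lineweaver-Burk). Km was taken as the negative reciprocal of the x-intercept and Vmax as the reciprocal of the y-intercept, then compared across inhibitor concentrations.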

Cholinesterase (Equus caballus), sequence (P81908 whole entry): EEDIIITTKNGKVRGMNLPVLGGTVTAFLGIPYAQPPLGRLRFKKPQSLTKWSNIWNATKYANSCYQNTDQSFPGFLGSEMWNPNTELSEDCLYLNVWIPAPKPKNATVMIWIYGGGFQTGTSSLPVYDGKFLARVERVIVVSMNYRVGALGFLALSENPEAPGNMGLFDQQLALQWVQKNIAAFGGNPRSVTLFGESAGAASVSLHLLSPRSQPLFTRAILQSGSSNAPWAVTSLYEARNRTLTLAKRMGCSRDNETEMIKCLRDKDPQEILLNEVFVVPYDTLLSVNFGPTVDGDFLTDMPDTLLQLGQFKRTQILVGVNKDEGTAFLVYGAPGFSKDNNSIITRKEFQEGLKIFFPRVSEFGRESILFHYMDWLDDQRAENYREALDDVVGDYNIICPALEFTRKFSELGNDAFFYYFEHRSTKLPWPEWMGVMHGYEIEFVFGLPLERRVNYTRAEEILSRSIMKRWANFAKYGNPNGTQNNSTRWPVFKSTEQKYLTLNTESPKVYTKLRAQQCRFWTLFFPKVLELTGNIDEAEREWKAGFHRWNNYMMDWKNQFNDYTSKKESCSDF

SMILES	inhibition
c1ccc2c(c1)CCN1CCc3cc(OCCCCCCOc4ccc5c(c4)CCN4CCc6ccccc6C54)ccc3C21 (centres undefined)	Active

Biological target: Cholinesterase (Equus caballus) (UniProt P81908)
Assay: Competitive inhibition of Equine serum BChE by Lineweaver-Burke plot
Conditions: not given
Outline: as §1

SMILES	inhibition
c1ccc2c(c1)CCN1CCc3cc(OCCCCCCOc4ccc5c(c4)CCN4CCc6ccccc6C54)ccc3C21 (centres undefined)	Active

Biological target: Cholinesterase (Equus caballus, UniProt P81908)
Assay: Inhibition of Equine serum BChE after 2 mins by colorimetric Ellman assay
Conditions: read-out: IC50

Cholinesterase, sequence (P81908 whole entry): as above

SMILES	IC50
C[N+]12CCc3ccccc3C1c1ccc(OCCCCCCCCOc3ccc4c(c3)CC[N+]3(C)CCc5ccccc5C43)cc1CC2 (centres undefined)	0.11 µM
c1ccc2c(c1)CCN1CCc3cc(OCCCCCCCCCCCCOc4ccc5c(c4)CCN4CCc6ccccc6C54)ccc3C21 (centres undefined)	0.92 µM
c1ccc2c(c1)CCN1CCc3cc(OCCCCCOc4ccc5c(c4)CCN4CCc6ccccc6C54)ccc3C21 (centres undefined)	0.017 µM
COc1ccc2c(c1)CCN(C)CCc1ccccc1C2	> 10000 µM
c1ccc2c(c1)CCN1CCc3cc(OCCCOc4ccc5c(c4)CCN4CCc6ccccc6C54)ccc3C21 (centres undefined)	0.15 µM
C[N+]12CCc3ccccc3C1c1ccc(OCCCCCCOc3ccc4c(c3)CC[N+]3(C)CCc5ccccc5C43)cc1CC2 (centres undefined)	0.027 µM
C[N+]12CCc3ccccc3C1c1ccc(OCCCCCOc3ccc4c(c3)CC[N+]3(C)CCc5ccccc5C43)cc1CC2 (centres undefined)	0.047 µM
C[N+]12CCc3ccccc3C1c1ccc(OCCCCOc3ccc4c(c3)CC[N+]3(C)CCc5ccccc5C43)cc1CC2 (centres undefined)	0.051 µM
CN1CCc2ccccc2Cc2ccc(OCCCCCCCCOc3ccc4c(c3)CCN(C)CCc3ccccc3C4)cc2CC1	0.21 µM
c1ccc2c(c1)CCN1CCc3cc(OCCCCCCCCOc4ccc5c(c4)CCN4CCc6ccccc6C54)ccc3C21 (centres undefined)	0.68 µM
c1ccc2c(c1)CCN1CCc3cc(OCCCCOc4ccc5c(c4)CCN4CCc6ccccc6C54)ccc3C21 (centres undefined)	0.017 µM
C[N+]12CCc3ccccc3C1c1ccc(OCCCCCCCCCCCCOc3ccc4c(c3)CC[N+]3(C)CCc5ccccc5C43)cc1CC2 (centres undefined)	0.036 µM
C[N+]12CCc3ccccc3C1c1ccc(OCCCOc3ccc4c(c3)CC[N+]3(C)CCc5ccccc5C43)cc1CC2 (centres undefined)	0.16 µM
CN1CCc2ccccc2Cc2ccc(OCCCOc3ccc4c(c3)CCN(C)CCc3ccccc3C4)cc2CC1	0.14 µM
c1ccc2c(c1)CCN1CCc3cc(OCCCCCCOc4ccc5c(c4)CCN4CCc6ccccc6C54)ccc3C21 (centres undefined)	0.014 µM
COc1ccc2c(c1)CCN1CCc3ccccc3C21 (centres undefined)	> 10000 µM
COc1ccc2c(c1)CC[N+]1(C)CCc3ccccc3C21 (centres undefined)	6.4 µM

Same assay, conditions: read-out: pIC50 (converted)

SMILES	IC50
C[N+]12CCc3ccccc3C1c1ccc(OCCCCCCCCCCCCOc3ccc4c(c3)CC[N+]3(C)CCc5ccccc5C43)cc1CC2 (centres undefined)	0.0353 µM

System: not listed separately
Assay: Selectivity ratio of IC50 for Electric eel AChE to IC50 for equine serum BChE
Conditions: not given

SMILES	Ratio IC50
C[N+]12CCc3ccccc3C1c1ccc(OCCCCCCCCOc3ccc4c(c3)CC[N+]3(C)CCc5ccccc5C43)cc1CC2 (centres undefined)	2.5
c1ccc2c(c1)CCN1CCc3cc(OCCCCCCCCCCCCOc4ccc5c(c4)CCN4CCc6ccccc6C54)ccc3C21 (centres undefined)	4.2
c1ccc2c(c1)CCN1CCc3cc(OCCCCCOc4ccc5c(c4)CCN4CCc6ccccc6C54)ccc3C21 (centres undefined)	38.3
c1ccc2c(c1)CCN1CCc3cc(OCCCOc4ccc5c(c4)CCN4CCc6ccccc6C54)ccc3C21 (centres undefined)	30.8
C[N+]12CCc3ccccc3C1c1ccc(OCCCCCCOc3ccc4c(c3)CC[N+]3(C)CCc5ccccc5C43)cc1CC2 (centres undefined)	5.6
C[N+]12CCc3ccccc3C1c1ccc(OCCCCCOc3ccc4c(c3)CC[N+]3(C)CCc5ccccc5C43)cc1CC2 (centres undefined)	5.9
C[N+]12CCc3ccccc3C1c1ccc(OCCCCOc3ccc4c(c3)CC[N+]3(C)CCc5ccccc5C43)cc1CC2 (centres undefined)	8.8
CN1CCc2ccccc2Cc2ccc(OCCCCCCCCOc3ccc4c(c3)CCN(C)CCc3ccccc3C4)cc2CC1	9.9
c1ccc2c(c1)CCN1CCc3cc(OCCCCCCCCOc4ccc5c(c4)CCN4CCc6ccccc6C54)ccc3C21 (centres undefined)	3
c1ccc2c(c1)CCN1CCc3cc(OCCCCOc4ccc5c(c4)CCN4CCc6ccccc6C54)ccc3C21 (centres undefined)	76.2
C[N+]12CCc3ccccc3C1c1ccc(OCCCCCCCCCCCCOc3ccc4c(c3)CC[N+]3(C)CCc5ccccc5C43)cc1CC2 (centres undefined)	3.4
CN1CCc2ccccc2Cc2ccc(OCCCOc3ccc4c(c3)CCN(C)CCc3ccccc3C4)cc2CC1	34
c1ccc2c(c1)CCN1CCc3cc(OCCCCCCOc4ccc5c(c4)CCN4CCc6ccccc6C54)ccc3C21 (centres undefined)	48.9
COc1ccc2c(c1)CC[N+]1(C)CCc3ccccc3C21 (centres undefined)	1.4

System: not listed separately
Assay: Cytotoxicity against human U87MG cells assessed as cell viability after 24 hrs by MTT assay
Assay type: cell-based, U-87MG ATCC
Conditions: not given
Outline: (§2)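 Photometric MTT cell-viability readout after compound exposure of human neuronal (SH-SY5Y) or glial (MG-U87) cells. CC50 reported as mean ± SD of at least three experiments, each run in triplicate.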

SMILES	CC50 at 24 h
c1ccc2c(c1)CCN1CCc3cc(OCCCCCCCCCCCCOc4ccc5c(c4)CCN4CCc6ccccc6C54)ccc3C21 (centres undefined)	46.6 µM
c1ccc2c(c1)CCN1CCc3cc(OCCCCCOc4ccc5c(c4)CCN4CCc6ccccc6C54)ccc3C21 (centres undefined)	8.7 µM
c1ccc2c(c1)CCN1CCc3cc(OCCCOc4ccc5c(c4)CCN4CCc6ccccc6C54)ccc3C21 (centres undefined)	26.9 µM
c1ccc2c(c1)CCN1CCc3cc(OCCCCCCCCOc4ccc5c(c4)CCN4CCc6ccccc6C54)ccc3C21 (centres undefined)	42 µM
c1ccc2c(c1)CCN1CCc3cc(OCCCCOc4ccc5c(c4)CCN4CCc6ccccc6C54)ccc3C21 (centres undefined)	19.5 µM
c1ccc2c(c1)CCN1CCc3cc(OCCCCCCOc4ccc5c(c4)CCN4CCc6ccccc6C54)ccc3C21 (centres undefined)	20.7 µM
COc1ccc2c(c1)CCN1CCc3ccccc3C21 (centres undefined)	775 µM

System: not listed separately
Assay: Cytotoxicity against human SH-SY5Y cells assessed as cell viability after 24 hrs by MTT assay
Assay type: cell-based
Conditions: not given
Outline: as §2

SMILES	CC50 at 24 h
c1ccc2c(c1)CCN1CCc3cc(OCCCOc4ccc5c(c4)CCN4CCc6ccccc6C54)ccc3C21 (centres undefined)	8.94 µM
c1ccc2c(c1)CCN1CCc3cc(OCCCCCCCCOc4ccc5c(c4)CCN4CCc6ccccc6C54)ccc3C21 (centres undefined)	19.2 µM
c1ccc2c(c1)CCN1CCc3cc(OCCCCOc4ccc5c(c4)CCN4CCc6ccccc6C54)ccc3C21 (centres undefined)	6.35 µM
c1ccc2c(c1)CCN1CCc3cc(OCCCCCCOc4ccc5c(c4)CCN4CCc6ccccc6C54)ccc3C21 (centres undefined)	7.4 µM
COc1ccc2c(c1)CCN1CCc3ccccc3C21 (centres undefined)	171 µM

Biological target: Acetylcholinesterase (Electrophorus electricus, UniProt O42275)
Assay: Inhibition of Electric eel AChE after 2 mins by colorimetric Ellman assay
Conditions: read-out: IC50

Acetylcholinesterase, sequence (O42275 whole entry): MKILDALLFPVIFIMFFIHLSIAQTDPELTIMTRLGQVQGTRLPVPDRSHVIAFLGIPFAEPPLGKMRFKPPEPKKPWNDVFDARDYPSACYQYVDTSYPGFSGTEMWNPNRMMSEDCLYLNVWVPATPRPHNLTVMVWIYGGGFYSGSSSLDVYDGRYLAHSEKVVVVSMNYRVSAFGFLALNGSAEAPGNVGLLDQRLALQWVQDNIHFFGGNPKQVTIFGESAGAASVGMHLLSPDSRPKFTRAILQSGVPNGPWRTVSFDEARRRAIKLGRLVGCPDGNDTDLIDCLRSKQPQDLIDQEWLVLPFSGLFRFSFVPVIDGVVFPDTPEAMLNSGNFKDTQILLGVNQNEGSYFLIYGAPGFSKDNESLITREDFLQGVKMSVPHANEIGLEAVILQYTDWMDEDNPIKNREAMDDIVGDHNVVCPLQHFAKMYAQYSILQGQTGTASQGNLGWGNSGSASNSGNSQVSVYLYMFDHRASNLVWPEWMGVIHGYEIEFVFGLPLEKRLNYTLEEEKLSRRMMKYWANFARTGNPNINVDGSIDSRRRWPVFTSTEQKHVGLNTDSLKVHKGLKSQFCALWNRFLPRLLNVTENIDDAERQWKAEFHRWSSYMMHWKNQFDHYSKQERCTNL

SMILES	IC50
C[N+]12CCc3ccccc3C1c1ccc(OCCCCCCCCOc3ccc4c(c3)CC[N+]3(C)CCc5ccccc5C43)cc1CC2 (centres undefined)	0.28 µM
c1ccc2c(c1)CCN1CCc3cc(OCCCCCCCCCCCCOc4ccc5c(c4)CCN4CCc6ccccc6C54)ccc3C21 (centres undefined)	4.1 µM
c1ccc2c(c1)CCN1CCc3cc(OCCCCCOc4ccc5c(c4)CCN4CCc6ccccc6C54)ccc3C21 (centres undefined)	0.65 µM
COc1ccc2c(c1)CCN(C)CCc1ccccc1C2	> 10000 µM
c1ccc2c(c1)CCN1CCc3cc(OCCCOc4ccc5c(c4)CCN4CCc6ccccc6C54)ccc3C21 (centres undefined)	4.5 µM
C[N+]12CCc3ccccc3C1c1ccc(OCCCCCCOc3ccc4c(c3)CC[N+]3(C)CCc5ccccc5C43)cc1CC2 (centres undefined)	0.15 µM
C[N+]12CCc3ccccc3C1c1ccc(OCCCCCOc3ccc4c(c3)CC[N+]3(C)CCc5ccccc5C43)cc1CC2 (centres undefined)	0.28 µM
C[N+]12CCc3ccccc3C1c1ccc(OCCCCOc3ccc4c(c3)CC[N+]3(C)CCc5ccccc5C43)cc1CC2 (centres undefined)	0.39 µM
CN1CCc2ccccc2Cc2ccc(OCCCCCCCCOc3ccc4c(c3)CCN(C)CCc3ccccc3C4)cc2CC1	2 µM
c1ccc2c(c1)CCN1CCc3cc(OCCCCCCCCOc4ccc5c(c4)CCN4CCc6ccccc6C54)ccc3C21 (centres undefined)	1.2 µM
c1ccc2c(c1)CCN1CCc3cc(OCCCCOc4ccc5c(c4)CCN4CCc6ccccc6C54)ccc3C21 (centres undefined)	1.1 µM
C[N+]12CCc3ccccc3C1c1ccc(OCCCCCCCCCCCCOc3ccc4c(c3)CC[N+]3(C)CCc5ccccc5C43)cc1CC2 (centres undefined)	0.12 µM
C[N+]12CCc3ccccc3C1c1ccc(OCCCOc3ccc4c(c3)CC[N+]3(C)CCc5ccccc5C43)cc1CC2 (centres undefined)	0.45 µM
CN1CCc2ccccc2Cc2ccc(OCCCOc3ccc4c(c3)CCN(C)CCc3ccccc3C4)cc2CC1	4.8 µM
c1ccc2c(c1)CCN1CCc3cc(OCCCCCCOc4ccc5c(c4)CCN4CCc6ccccc6C54)ccc3C21 (centres undefined)	0.69 µM
COc1ccc2c(c1)CCN1CCc3ccccc3C21 (centres undefined)	> 10000 µM
COc1ccc2c(c1)CC[N+]1(C)CCc3ccccc3C21 (centres undefined)	8.8 µM

Same assay, conditions: read-out: pIC50 (converted)

SMILES	IC50
c1ccc2c(c1)CCN1CCc3cc(OCCCCCOc4ccc5c(c4)CCN4CCc6ccccc6C54)ccc3C21 (centres undefined)	0.308 µM

From ChEMBL document CHEMBL1157900, “Bivalent 5,8,9,13b-tetrahydro-6H-isoquino[1,2-a]isoquinolines and -isoquinolinium salts: novel heterocyclic templates for butyrylcholinesterase inhibitors” (Bioorg Med Chem Lett, 2010)
